{"source": "ChEMBL document CHEMBL4715812", "about": "“Zampanolide Binding to Tubulin Indicates Cross-Talk of Taxane Site with Colchicine and Nucleotide Sites” (J Nat Prod, 2018)", "key": {"Bos taurus [1]": {"organism": "Bos taurus", "assay": "(§1) Covalent modification of compound-ligated activated form of calf brain dimeric tubulin assessed as effect on nucleotide binding affinity at E-site by measuring ratio of GDP nucleotide concentration to tubulin concentration incubated for 1.5 hrs in presence or absence of 10 uM GTP followed by passage through sephadex G25 column by HPLC analysis (reference value: 0.06 +/- 0.03)", "outline": "(§2)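 40 μM calf-brain tubulin in PEDTA buffer (10 mM NaPi, 1 mM EDTA, pH 7.0) incubated 1.5 h at 25 °C with 10% excess ligand or DMSO. Unbound nucleotide removed on Sephadex G-25 in PEDTA plus 10 μM GTP and […] at 4 °C. Aliquot diluted 20-fold in 10 mM NaPi, 1% SDS, pH 7.0; tubulin and nucleotide quantified, nucleotides by HPLC after extraction.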"}, "Homo sapiens [2]": {"organism": "Homo sapiens", "assay": "(§3) Covalent modification of GAB-buffer assembled microtubule (unknown origin) assessed as effect on nucleotide binding affinity at E-site by measuring ratio of GDP concentration to microtubule concentration incubated for 30 mins in presence or absence of 1 mM GTP and measured after 20 mins by HPLC analysis (reference value: 1)", "outline": "(§4)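 Calf-brain tubulin equilibrated in PEDTA (10 mM NaPi, 1 mM EDTA, pH 7.0), with 10% molar excess ligand or DMSO, then supplemented with 3.4 M glycerol, 1 mM EGTA, MgCl2 to 6 mM, and no nucleotide or 1 mM GTP. Assembled 30 min at 37 °C, spun 20 min at 37 °C, pellets washed in warm GAB without GTP. Tubulin measured, nucleotides extracted and quantified by HPLC.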"}, "Homo sapiens [3]": {"organism": "Homo sapiens", "assay": "as §3, with “of GTP” for “of GDP”, “to tubulin” for “to microtubule”", "outline": "as §4"}, "Bos taurus [4]": {"organism": "Bos taurus", "assay": "as §1, with “GTP” for “GDP nucleotide”, “1.94” for “0.06”", "outline": "as §2"}, "Bos taurus [5]": {"organism": "Bos taurus", "assay": "Induction of oligomerization of compound-ligated activated form of calf brain tubulin assessed as formation of tetramers by measuring sedimentation coefficient at 55 uM incubated for 30 mins in presence of GDP and 3.31 mM Mg2+ by analytical ultracentrifugation", "outline": "(§5)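 Calf-brain tubulin 50 μM in PEDTA with 55 μM zampanolide or DMSO, 1 mM GDP, 7 mM total (3.31 mM free) Mg2+, plus DTT; incubated 25 °C, 30 min, sedimentation velocity at 40 000 rpm; c(S) by least-squares boundary modelling corrected to water/20 °C; assembled polymer checked by uranyl acetate negative-stain EM.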"}, "Bos taurus [6]": {"organism": "Bos taurus", "assay": "Induction of oligomerization of compound-ligated activated form of calf brain tubulin assessed as formation of dimers by measuring sedimentation coefficient at 55 uM incubated for 30 mins in presence of GDP and 3.31 mM Mg2+ by […]", "outline": "as §5"}, "Bos taurus [7]": {"organism": "Bos taurus", "assay": "Induction of oligomerization of compound-ligated activated form of calf brain tubulin assessed as formation of microtubule by measuring sedimentation coefficient at 55 uM incubated for 30 mins in presence of GDP and 3.31 mM Mg2+ by electron micrography analysis", "outline": "as §5"}, "Bos taurus [8]": {"organism": "Bos taurus", "assay": "Induction of oligomerization of compound-ligated activated form of calf brain tubulin assessed as formation of double rings by measuring sedimentation coefficient at 55 uM incubated for 30 mins in presence of GDP and 3.31 mM Mg2+ by analytical ultracentrifugation", "outline": "as §5"}, "Bos taurus [9]": {"organism": "Bos taurus", "assay": "Induction of oligomerization of compound-ligated activated form of calf brain tubulin assessed as tubulin-tubulin interaction causing aggregation formation at 55 uM incubated for 30 mins in presence of GTP and 1.5 mM Mg2+ by analytical ultracentrifugation", "outline": "(§6)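 Tubulin 50 μM in PEDTA with 55 μM zampanolide or DMSO and 0.1 mM GTP; Mg2+ 1.5 mM total (0.14 mM free) or 3 mM total (0.77 mM free), free Mg2+ corrected for phosphate, nucleotide, EDTA binding; 25 °C, 30 min, then 40 000 rpm ultracentrifugation; c(S) distributions; negative-stain EM of samples.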"}, "Bos taurus [10]": {"organism": "Bos taurus", "assay": "Induction of oligomerization of compound-ligated activated form of calf brain tubulin at 55 uM incubated for 30 mins in presence of 0.1 mM GDP and 0.039 mM Mg2+ by analytical ultracentrifugation", "outline": "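Sedimentation velocity of 50 μM tubulin with 55 μM zampanolide or DMSO in PEDTA, 0.1 mM GDP, 1 mM total Mg2+ (0.039 mM free); 25 °C for 30 min, 40 000 rpm; c(S) fitted, corrected to water/20 °C.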"}, "Bos taurus [11]": {"organism": "Bos taurus", "assay": "Induction of oligomerization of compound-ligated activated form of calf brain tubulin at 55 uM incubated for 30 mins in presence of 0.1 mM GTP and 0.028 mM Mg2+ by analytical ultracentrifugation", "outline": "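Sedimentation velocity of 50 μM tubulin with 55 μM zampanolide or DMSO in PEDTA, 0.1 mM GTP, 1 mM total Mg2+ (0.028 mM free); 25 °C for 30 min, 40 000 rpm; c(S) fitted, corrected to water/20 °C.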"}, "Homo sapiens [12]": {"organism": "Homo sapiens", "assay": "Induction of oligomerization of compound modified microtubule (unknown origin) assessed as peloruside binding constant at 25 degreeC incubated for 30 mins followed by GTP addition and measured after 30 mins by HPLC analysis", "settings": "time 1.0 hrs", "outline": "(§7)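 Stabilized cross-linked microtubules (0.6 μM) preincubated 30 min, 25 °C with 10% excess zampanolide or DMSO in GAB (3.4 M glycerol, 10 mM NaPi, 1 mM EDTA, 6 mM MgCl2, 0.1 mM GTP, pH 6.7); peloruside 0.1–10 μM added, further 30 min at 25 °C; spun 20 min at 50 000 rpm; supernatant/pellet ligand by reverse-phase HPLC at 205/230 nm; Kb fitted, three independent measurements.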"}, "Bos taurus [13]": {"organism": "Bos taurus", "assay": "Induction of oligomerization of compound-ligated activated form of calf brain tubulin assessed as oligomer formation by measuring sedimentation coefficient at 55 uM incubated for 30 mins in presence of GTP/GDP and 0.14 mM Mg2+ by analytical ultracentrifugation"}, "Bos taurus [14]": {"organism": "Bos taurus", "assay": "Induction of oligomerization of compound-ligated activated form of calf brain tubulin assessed as formation of microtubule at 55 uM incubated for 30 mins in presence of GTP and 3 mM Mg2+ by electron micrography analysis", "outline": "as §6"}, "Bos taurus [15]": {"organism": "Bos taurus", "assay": "Induction of oligomerization calf brain tubulin assessed as formation of microtubule at 100 uM incubated for 30 mins in presence of GTP and 3 mM Mg2+ by electron micrography analysis"}, "Homo sapiens [16]": {"organism": "Homo sapiens", "assay": "Binding affinity to stabilized microtubule (unknown origin) at 25 degreeC incubated for 30 mins followed by GTP addition and measured after 30 mins by HPLC analysis", "settings": "time 1.0 hrs", "outline": "as §7"}, "Bos taurus [17]": {"organism": "Bos taurus", "assay": "Binding affinity to zampanolide-modified calf brain tubulin assessed as compound-protein complex stoichiometry ratio of 1:1 in absence of Mg2+ by spectrofluorometry assay"}, "Bos taurus [18]": {"organism": "Bos taurus", "assay": "Binding affinity to zampanolide-modified calf brain tubulin"}, "Bos taurus [19]": {"organism": "Bos taurus", "assay": "Binding affinity to calf brain tubulin assessed as compound-protein complex stoichiometry ratio of 1:1 in absence of Mg2+ by spectrofluorometry analysis"}}, "note": "The source made the active and inactive calls. The calls are words filed in the database; no cut-off is given here.", "data": [{"smiles": "CC1=C[C@H]2[C@@H](O)[C@H](C)[C@@H](O)[C@@H]2[C@H]2[C@@H]3C4=C5O[C@@](C)(CC[C@H](OC4=O)[C@@H]5C)[C@@H]3C[C@@H]12", "values": [{"measurement": "Ratio", "setting": "Bos taurus [1]", "result": 0.02}, {"measurement": "Ratio", "setting": "Homo sapiens [2]", "result": 0.97}, {"measurement": "Ratio", "setting": "Homo sapiens [3]", "result": 1.03}, {"measurement": "Ratio", "setting": "Bos taurus [4]", "result": 1.83}]}, {"smiles": "C=C1C[C@@H]2C/C=C/C(=O)C/C(C)=C\\C=C\\C(=O)O[C@H]([C@H](O)NC(=O)/C=C\\C=C\\C)C/C(C)=C/[C@H](C1)O2", "values": [{"measurement": "S20,w", "setting": "Bos taurus [5]", "result": 8, "unit": "Svedberg"}, {"measurement": "S20,w", "setting": "Bos taurus [6]", "result": 6, "unit": "Svedberg"}, {"measurement": "S20,w", "setting": "Bos taurus [7]", "result": "> 50", "unit": "Svedberg"}, {"measurement": "S20,w", "setting": "Bos taurus [8]", "result": 36, "unit": "Svedberg"}, {"measurement": "Ratio", "setting": "Bos taurus [1]", "result": 0.04}, {"measurement": "Activity", "setting": "Bos taurus [9]", "result": "inactive"}, {"measurement": "Activity", "setting": "Bos taurus [10]", "result": "inactive"}, {"measurement": "Ratio", "setting": "Homo sapiens [2]", "result": 0.84}, {"measurement": "Activity", "setting": "Bos taurus [11]", "result": "inactive"}, {"measurement": "Kb", "setting": "Homo sapiens [12]", "result": "3.1 10^6/M"}, {"measurement": "S20,w", "setting": "Bos taurus [13]", "result": 9, "unit": "Svedberg"}, {"measurement": "Ratio", "setting": "Homo sapiens [3]", "result": 0.92}, {"measurement": "S20,w", "setting": "Bos taurus [14]", "result": "> 50", "unit": "Svedberg"}, {"measurement": "Ratio", "setting": "Bos taurus [4]", "result": 0.91}]}, {"smiles": "CC(=O)O[C@@]12CO[C@@H]1C[C@H](O)[C@@]1(C)C(=O)[C@H](O)C3=C(C)[C@@H](OC(=O)[C@H](O)[C@@H](NC(=O)OC(C)(C)C)c4ccccc4)C[C@@](O)([C@@H](OC(=O)c4ccccc4)[C@H]21)C3(C)C", "values": [{"measurement": "Ratio", "setting": "Homo sapiens [2]", "result": 1.03}, {"measurement": "Ratio", "setting": "Homo sapiens [3]", "result": 1.02}]}, {"smiles": "C/C(=C\\c1csc(C)n1)[C@@H]1C[C@@H]2O[C@]2(C)CCC[C@H](C)[C@H](O)[C@@H](C)C(=O)C(C)(C)[C@@H](O)CC(=O)O1", "values": [{"measurement": "Activity", "setting": "Bos taurus [15]", "result": "Active"}]}, {"smiles": "CC[C@H](/C=C(/C)[C@@H]1C[C@@H](OC)C[C@H](O)C(C)(C)[C@@]2(O)O[C@@H](C[C@@H](OC)[C@H](O)C(=O)O1)C[C@@H](OC)[C@H]2O)CO", "values": [{"measurement": "Kb", "setting": "Homo sapiens [16]", "result": "4 10^6/M"}]}, {"smiles": "C=C1C[C@H]2C/C=C/C(=O)C/C(C)=C\\C=C\\C(=O)O[C@@H](C=O)C/C(C)=C/[C@@H](C1)O2", "values": [{"measurement": "Ratio", "setting": "Bos taurus [1]", "result": 0.03}, {"measurement": "Ratio", "setting": "Homo sapiens [2]", "result": 0.84}, {"measurement": "Ratio", "setting": "Homo sapiens [3]", "result": 0.95}, {"measurement": "Ratio", "setting": "Bos taurus [4]", "result": 1.33}]}, {"smiles": "COc1ccc(-c2ccc(OC)c(=O)cc2)c(OC)c1OC", "values": [{"measurement": "Activity", "setting": "Bos taurus [17]", "result": "Active"}, {"measurement": "Kb", "setting": "Bos taurus [18]", "result": "4.5 10^6/M"}, {"measurement": "Activity", "setting": "Bos taurus [19]", "result": "Active"}]}]}
